Source: the EternaBench riboswitch data

Tested on: MS2 coat protein
Experiment: apparent Kd, MS2 coat protein; higher = weaker binding; RNA-MaP array; FMN 200 µM where present
Summary of the method: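 Stalled E. coli RNA polymerase transcribed each design on Illumina sequencing-chip clusters. The clusters were titrated with SNAP-549-labelled MS2 coat protein, starting at 0.7 or 1.5 nM and doubling up to 3 µM, first without ligand and then with constant ligand, in 100 mM Tris-HCl pH 7.5, 80 mM KCl, 4 mM MgCl2, BSA, DTT, yeast tRNA and Tween-20. Green signal was normalised to red-channel RNA signal and to the control-cluster median Fmax. The apparent Kd is the median of filtered binding-curve fits made for each cluster.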

[1] = designed as: OFF switch for flavin mononucleotide, no ligand
[2] = ligand present: flavin mononucleotide, designed as: OFF switch for flavin mononucleotide
[3] = designed as: ON switch for flavin mononucleotide, no ligand
[4] = ligand present: flavin mononucleotide, designed as: ON switch for flavin mononucleotide

| Sequence | apparent Kd [1] [µM] | apparent Kd [2] [µM] | apparent Kd [3] [µM] | apparent Kd [4] [µM] |
| --- | --- | --- | --- | --- |
| GCUUGUGUUGAGGAUAUGCGCCGGCUCGCUGGCGCAGAAGGCGGCACAUGAGGAUCACCCAUGUCAGUUCGCGA | 0.0275 | 0.255 | – | – |
| GUCAGCUCGUGAGGAUAUACAACACUGCUUCGGCAGUGUGUUAAGAUCACAUGAGGAUCACCCAUGUAGAAGGCACGAGCUGAU | 0.00769 | 0.0889 | – | – |
| CUGUUAUAGGUCCAGAAUUACAACAUGAGGAUCACCCAUGUGCAGGAUAUCGGGUUAAUAAACGACGAGAAGGGCAUAGUCACG | 0.0356 | 0.104 | – | – |
| AGCGGCGCGGGCCACCGCAGAACCAGAAGGACAUGAGGAUCACCCAUGUAGCAGAACAGGGCGGUGUAGGAUAUGGCAGGCUCG | 0.0294 | 0.0523 | – | – |
| AAUACGUCAGGAUAUCUGAUGUCUAACUUCGGUUAGACAUCAGAGAAGGGACAUGAGGAUCACCCAUGUAUAAA | 0.0511 | 0.0449 | – | – |
| UGUGUUAUCGGAGGAUAUCGAUAUCAAACAUGAGGAUCACCCAUGUUGAGGAUCACCCAUGUCUACGAGAAGGCCGGCGUACUC | – | – | 0.0452 | 0.0506 |
| UUCUAGCUCACAGGAUAUGGGUAUCGACGAUGCCCAGAAGGGUGAUUUGGCACAUGAGGAUCACCCAUGUGGGCGCUUGAAUAU | – | – | 0.045 | 0.098 |
| UGUGAACAUGAGGAUCACCCAUGUGAGGAUAUACGAGCGUGAGAAAGAUAAAACGAGCGUAGAAGGCACAAGAA | 0.0751 | 0.102 | – | – |
| UAAACACCCUCAUGUGCCUGAGGACAUGAGGAUCACCCAUGUAAGGAUAUAGCCAUUAAAUCUAACUAGAAGGUAUAGGACAUC | 0.925 | 0.54 | – | – |
| GCGGUCAACGUAGGAUAUCUUCAGCCGCAGCGCAUUGCUGUACAUGAGGAUCACCCAUGUCCUGGAGAGAAGGACGGACUGCAA | – | – | 0.145 | 0.0232 |
| AGUACUACAGGAUAUACAUGAGUGAUACUCAUAUCCCUUCUACAUGAGGAUCACCCAUGUAGAAGGGUAGUACA | 0.0152 | 0.0117 | – | – |
| AAAUUUUGUCAAGGAUAUGUAUAAUUGAUUUGAAAACAUGAGGAUCACCCAUGUAUAUUGUGGGAACAGAAGGUGAAUAAGUAA | 0.209 | 0.19 | – | – |
| CUUUUGUGAGGAUAUCAGUAGUAGAACAAUAGUACUACUACUGAGAAGGCACAUGAGGAUCACCCAUGUUCUUC | 0.0335 | 0.118 | – | – |
| UUUUACAUAGGAUAUAGUUUCUUUUACAUGAGGAUCACCCAUGUCUCUCCUCUCUCUCUUCUAGAAGGAUGUUUCU | 0.0801 | 0.072 | – | – |
| GUAAUAAAGAUCCAAUUAUACUACAUGAGGAUCACCCAUGUGCAGGAUAUCGAGAGUUUAUAAUUCGAGAAGGGCAAAUUCAUU | 0.073 | 0.159 | – | – |
| ACAUGCGGAUGAGGAUAUUCAUCCAUGAGGAUAGAAGAAGGCAUACAUGAGGAUCACCCAUGUAUACACAUGAGGAUCCCUUAU | 0.059 | 0.137 | – | – |
| AAGUCAGCAGGAUAUGCGAUGUUGGGCUAGGUAGCGUGACCACAUGAGGAUCACCCAUGUAGAAGGGCUGGCUA | 0.0334 | 0.0344 | – | – |
| UAGUGGCAAGGAUAUACAGUGGAGAGGAUUGCAAGAGGUGGACAUGAGGAUCACCCAUGUAGAAGGUGCAGAGA | 0.298 | 0.182 | – | – |
| AUCAGCUGGUCAGGAUAUACGUCACUGCGUCAGCAGUGUGGUAAGAUCACAUGAGGAUCACCCAUGUAGAAGGGACGAGCUGAU | 0.0145 | 0.286 | – | – |

| Sequence | apparent Kd [1] [µM] | apparent Kd [2] [µM] | apparent Kd [3] [µM] | apparent Kd [4] [µM] |
| --- | --- | --- | --- | --- |
| AGCCACAGAGGAUAUACAUACAUCCAGUGGUAAAGAAUACUACAUGAGGAUCACCCAUGUAGAAGGCUGUGGCA | 0.0253 | 0.145 | – | – |
| CGGCGGAAAGGAUAUGCAGUUAUAUCAAAAUGUGGGCCACGACAUGAGGAUCACCCAUGUAGAAGGUUCAGCCG | 0.016 | 0.0134 | – | – |
| UAUUUACAUGAGGAUCACCCAUGUUAGGAUAUGUUUCUAUCGUCGAAAGAUGAUAUUUGCAGAAGGGACAUUAU | 0.0205 | 0.0233 | – | – |
| AAAAGACAUGAGGAUCACCCAUGUUAAGACGUGGGAGGAUAUGCAUGGCAAACAUGCUGUGCAGAAGGCCCGUGUC | – | – | 0.0584 | 0.0231 |
| AGUCGGAGCAGAGGAUAUAUACAUGAGGAUCACCCAUGUAAAUGAAUGAGCUGGAAACAGCAUGUAUAGAAGGCUGCUCCGACA | 0.113 | 0.303 | – | – |
| CGUGUUGACGAAGGAUAUGGAUACAUGAGGAUCACCCAUGUAUAUUUUGUGAUCAUAUUUAUGAUCCAGAAGGUCGUUGACACG | 0.0569 | 0.131 | – | – |
| AGUAAGAUGCAGAAGGUGUUAGCUAGAGCUACGACAUGAGGAUCACCCAUGUACUCAAAACCGUACAAGGAUAUGCAUCUUACA | – | – | 0.00955 | 0.00626 |
| UAUAUAUAGUAAGGAUAUGUAUUAAUUCUAUAAACAGAAGGUACUGACAUGAGGAUCACCCAUGUUUUAGUGUGGGCAUGUAGA | 0.0493 | 0.056 | – | – |
| GUAAAGUGAGGAUAUGCUGGAGGUGUAUUCUACGUGUCGAAACAUGAGGAUCACCCAUGUAGAAGGCACGGGCG | 0.0102 | 0.0131 | – | – |
| UCGAAAAUGCAAGGAUAUCAAUUAUAGCAAAAUAAGACAUGAGGAUCACCCAUGUAAAUAUGGAGUGAGAAGGUGCAAUAAUUU | – | – | 0.413 | 0.123 |
| GCUAAGCGAAUCAAGAUGGAUAGAACAUGAGGAUCACCCAUGUAGGAUAUGCUACACAAAGUGUAGCAGAAGGACAAGCUUAGC | 0.0199 | 0.0335 | – | – |
| AAGGUACAUGAGGAUCACCCAUGUGGGUCGGUCGCAGGAUAUCGCCGUUGGCCCUGGCGGCGAGAAGGGUGCCGAA | – | – | 0.375 | 0.0611 |
| GGAUUGAAUGAGGAUAUCGUAUUAGGUGUAAUGCGAGAAGGCAUGACAUGAGGAUCACCCAUGUAGUGUGGGUU | 0.509 | 0.772 | – | – |
| GUAUAUCACUAAGGAUAUCUGUAUUUUGUUGAAACAUGAGGAUCACCCAUGUUCAUGAAAUUAUAGGAGAAGGUAGAGAUAUAC | – | – | 0.00496 | 0.00457 |
| AAUCUAAUCCUUAAACAUGAGGAUCACCCAUGUAUUGGCAAGUAGGAUAUCGAUAAAUAUUUCAACGAGAAGGACUAUACAAAA | 0.0217 | 0.0317 | – | – |
| UGAUCUUGAGUCAGGAUAUGCUGGUAUUUUUACCAGCAGAAGGGACAUGAGGAUCACCCAUGUUCUCACUUUUU | 0.0101 | 0.0134 | – | – |
| AUGUGGUGCGUAGGAUAUCAUUGAGGGUCACCCUGAGAAGGACGUGAGGACAUGAGGAUCACCCAUGUGGAUCACCCAUGUCAU | 0.245 | 0.288 | – | – |
| GUGUACAGAGGAUAUACAUAAGCUAGGAAACUAGCUACUUCACAUGAGGAUCACCCAUGUAGAAGGCUGUACAC | 0.0161 | 0.0163 | – | – |
| UUUCUGUGAGGAUAUCAGUAGUAAAUAAAUAAAAUUACUACUGAGAAGGCACAUGAGGAUCACCCAUGUUCCUU | 0.0122 | 0.0297 | – | – |

| Sequence | apparent Kd [1] [µM] | apparent Kd [2] [µM] | apparent Kd [3] [µM] | apparent Kd [4] [µM] |
| --- | --- | --- | --- | --- |
| GAAAAGGUAGGAUAUACGAAAAAAAAGGGUAGAAAAAAUACACAUGAGGAUCACCCAUGUAGAAGGACCAAAAG | 0.0315 | 0.13 | – | – |
| CCCUCACAUGAGGAUCACCCAUGUCAGGAUAUCUAGUCAGACAGUGUAGCACUGCUGAAGAGAAGGGACGUAAA | 0.0169 | 0.0194 | – | – |
| GUGGUCAGACAUGAGGAUCACCCAUGUGGAAUAAAUAAGGUUUAGGAUAUGGAAUAUAGGAUAUACCAGAAGGGAGGGUUGGUG | – | – | 0.142 | 0.146 |
| UCAAAGCUAGGAUAUACAUGAGGAUCACCCAUGUUAUCACCCAUCGGGUCUUGCUUUUGUAGAAGGAGCAAUAA | 0.0283 | 0.0598 | – | – |
| AAAGAGUCAGGAUAUUCGUAUAGAGUAGCGCGACUCUAUACGAAGAAGGGACAUGAGGAUCACCCAUGUAAAAA | 0.0281 | 0.0456 | – | – |
| GUGCAUGUGCGAACUAACCCACAUGAGGAUCACCCAUGUAGGAGAAGGGUCCGGAGGUGCCGUGGACAGGAUAUCCUACGCCUU | 0.0175 | 0.0332 | – | – |
| UUGGCCGUCGUAGGAUAUGUAGGAUAUUCCUACAUGAGGAUCACCCAUGUUGACAUGGAAGAAGGACAGAAGGACGAUGUCCAU | – | – | 0.365 | 0.00487 |
| AAUAAUAAGGAGGAUAUCGUAUCGGAGACGAUACGAGAAGGCUUAACAUGAGGAUCACCCAUGUUCCUCAAUAA | 0.035 | 0.0767 | – | – |
| UAGACACUUACAGGAUAUAGGGCAGAGGGUGCCCUAGAAGGGUGAACAUGAGGAUCACCCAUGUAUGUGUCUGAUUAGAAGGCA | – | – | 0.0362 | 0.0694 |
| GGUUCUAGAGGAUAUACAAACUGAUCCUCAGAGCGCCGGCCACAUGAGGAUCACCCAUGUAGAAGGUUGGAAUC | 0.0203 | 0.0116 | – | – |
| ACAUGAGGAUCACCCAUGUGUACAUAGGAUAUUGAGGAUUAGGGAUGUUGUUUUGGAUUUGCCCACAAGAAGGAUGAAAGUGUU | – | – | 0.00968 | 0.00868 |
| GUCGGAAACGACAAACGUAGCAUACGAGAAGGCUGAUCCGCGACAUGAGGAUCACCCAUGUAGUUAGAGGAUAUUGGAUGCUAC | – | – | 0.0817 | 0.0173 |
| AUUUUUAAGGUAGGAUAUAGUAUAAUGGUUUAAUUAGAAGGAUCUCACAUGAGGAUCACCCAUGUAAUAGGAUUACCCAUGUAU | 0.0388 | 0.0268 | – | – |
| AACAUGCUAGGAUAUACAAGACAAAUUGGGCAUCCGCAUGGACAUGAGGAUCACCCAUGUAGAAGGAGUAUAAA | 0.167 | 0.278 | – | – |
| UUUAUGUCAGGAUAUACAUGAGGAUCACCCAUGUAUAUCUUAAAGUAUACAUGGAAAUGUAGAAGGGACGUCCU | 0.0151 | 0.0171 | – | – |
| CACUGCAUGUAAGGAUAUCGACUGGAUAACAGUCGAGAAGGUACAUGAGGAUCACCCAUGUAAAUAAUAAUAAAUAAAGCAGUG | 0.0151 | 0.0251 | – | – |
| GUCAGCGCGUGAGGAUAUACAACACUGCUUCGGCAGUGUAUUAAGAUCACAUGAGGAUCACCCAUGUAGAAGGCACGAGCUGAU | 0.014 | 0.263 | – | – |
| GUAGCAUACUGAGGAUAUUCAUACCGGAAACGGACAUGAGGAUCACCCAUGUUAUAUAAAUAUUUGGAGAAGGCAGAAUGCUAC | – | – | 0.0194 | 0.0132 |
